Counter-ions that a name gives are not always drawn. Like-named read-outs stand apart in the source and are kept apart here.
Tests used:
[1] = cited from earlier work
advanced cancer = conditions: phase I, ref Seckl et al, 2012, cited from earlier work
[2] = tested on: well-vascularised breast cancer HTX; assay: Antitumour activity in well-vascularised breast cancer HTX; type: in vivo, human; conditions: for antitumour activity at tolerated doses / antitumour activity at toxic dose levels: SD, i.p.
microtubules = conditions: ref Bonezzi et al, 2009; cited from earlier work
endothelial cell = conditions: in vitro; ref Bonezzi et al, 2009; cited from earlier work
tumour blood vessels = conditions: in vivo; ref Bonezzi et al, 2009; cited from earlier work
[3] = tested on: NCI 60-cell line panel (60 human tumour cell lines); conditions: cited from earlier work
[4] = at 30 min; ref Burger et al, 2007; cited from earlier work
[5] = tested on: two human renal cell cancer HTXs, a breast cancer HTX and a murine syngeneic colon cancer; conditions: P<0.01; ref Burger et al, 2007; cited from earlier work
[6] = tested on: NCI 60-cell line panel (60 human tumour cell lines); assay: NCI in vitro 60-cell line screen; type: cell-based
Procedure, shortened: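 Test compounds were run in each of the 60 human tumour cell lines for 48 h of drug exposure. The data were summarised as a mean graph with COMPARE analysis.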

[7] = Pre-formulation / solubility; type: physicochemical
[8] = tested on: doxorubicin-resistant, oestrogen receptor negative human breast cancer xenograft MT-3/ADR; assay: Antitumour activity in MT-3/ADR xenograft; type: in vivo
[9] = ref Bradshaw and Westwell, 2004

For COc1ccc(/C=C\c2cc(OC)c(OC)c(OC)c2)cc1O [Combretastatin A-4, reference compound], the solubility ([1]; ref Dark et al, 1997, Tozer et al, 2002) is listed as “poorly soluble”.
In the case of Cc1cc(-c2nc3cc(F)ccc3s2)ccc1NC(=O)[C@@H](N)CCCCN.Cl.Cl [Phortress], the water solubility [1, 9] is given as “water-soluble”, the MTD (advanced cancer; preliminary data) is given as “not reached” and the tolerability (advanced cancer; preliminary data) is given as “well tolerated”. For the same compound, the “patients classified as having stable disease” value (advanced cancer; Thirty-three per cent of the patients) was 14/42.
In the case of COc1ccc(-c2cncn2-c2cc(OC)c(OC)c(OC)c2)cc1F [NSC736359], the “antitumour activity at tolerated doses” value [2] is given as “moderate”, the “antitumour activity at toxic dose levels” value [2] is given as “more pronounced” and the effect on microtubules (microtubules) is given as “disorganised microtubules”. The “effect on endothelial cell morphology and capillary formation” value (endothelial cell) was “selectively affected endothelial cell morphology and capillary formation” and the “blood vessel shutdown and tumour necrosis” value (tumour blood vessels) was “caused blood vessel shutdown and tumour necrosis”.
In the case of COc1ccc(-c2cncn2-c2cc(OC)c(OC)c(OC)c2)cc1 [NSC733436], the “antitumour activity at tolerated doses” value [2] is given as “moderate”, the “antitumour activity at toxic dose levels” value [2] is given as “more pronounced” and the effect on microtubules (microtubules) is given as “disorganised microtubules”. For the same compound, the “effect on endothelial cell morphology and capillary formation” value (endothelial cell) was “selectively affected endothelial cell morphology and capillary formation” and the “blood vessel shutdown and tumour necrosis” value (tumour blood vessels) was “caused blood vessel shutdown and tumour necrosis”.
For COc1cc(-n2cncc2-c2ccc3ccccc3c2)cc(OC)c1OC [NSC736992], the “antitumour activity at tolerated doses” value [2] is listed as “moderate”, the “antitumour activity at toxic dose levels” value [2] is listed as “more pronounced” and the effect on microtubules (microtubules) is listed as “disorganised microtubules”. For the same compound, the “effect on endothelial cell morphology and capillary formation” value (endothelial cell) was “selectively affected endothelial cell morphology and capillary formation” and the “blood vessel shutdown and tumour necrosis” value (tumour blood vessels) was “caused blood vessel shutdown and tumour necrosis”.
In the case of COc1ccc(C2=CN3C(=O)c4cc(OC)c(OC)cc4N=C[C@@H]3C2)cc1 [DRH-417], the IC50 ([3]; read-out: mean IC50, NCI 60-cell line panel, ref Burger et al, 2007) is given as 3 nM, the peak plasma concentration [4] is given as 171 nM and the “antitumour activity in vivo” value [5] is given as “marked activity”.
In the case of COc1cc(-n2cncc2-c2ccc3ccccc3c2)cc(OC)c1OC [water-soluble salt of NSC736992], the “density (size and number) of CD31+ blood vessels” value ([2]; alone or in combination) is reported as “not affected”, the “efficacy in combination with carboplatin or taxol” value ([2]; combination with carboplatin or taxol) is reported as “not increased” and the “efficacy (additional studies)” value ([2]; same HTX, also with other treatment schedules) is reported as “moderate to borderline”.
In the case of Cc1cc(-c2nc3cc(F)ccc3s2)ccc1N [5F 203], the GI50 ([3]; NCI 60-cell line screen, ref Bradshaw and Westwell, 2004) is given as “low nanomolar” and the “selectivity in NCI 60-cell line screen” value [3, 9] is given as “selectivity against breast and ovarian cancer sub-panels”.
With COc1ccc2c(c1)[nH]c(=O)c1c3ccccc3cn21 [NSC 734237] the differential activity [6] was “reasonable, but inconclusive”, the solubility [7] was “quite insoluble” and the “antitumour activity at the MTD” value ([8]; MTD, i.p., d8–12, 15–19) was “significant activity”. For the same compound, the antitumour activity ([8]; i.p., d8–12, 15–19) was “dose-dependent antitumour activity”, the “CD31+ microvessel density (immunohistochemistry)” value ([8]; in vivo) was “dose-dependent reduction” and the “Ki-67 staining (immunohistochemistry)” value ([8]; in vivo) was “dose-dependent reduction”.
